# Reference: ChEMBL document CHEMBL4364337, “The discovery and optimization of a series of 2-aminobenzoxazole derivatives as ChemR23 inhibitors” (Bioorg Med Chem, 2019)
# Active and inactive are the calls of the source. The calls are words filed in the database; no cut-off is given here.
# Experiments:
# [1] = molecular target: T1, Chemerin-like receptor 1 (Homo sapiens, UniProt Q99788); experiment: Inhibition of chemR23 in human CAL1 cells assessed as reduction in chemerin-induced intracellular calcium ion concentration preincubated for 45 mins followed by chemerin addition; format: functional, cell-based
# T1 sequence (Q99788 whole entry): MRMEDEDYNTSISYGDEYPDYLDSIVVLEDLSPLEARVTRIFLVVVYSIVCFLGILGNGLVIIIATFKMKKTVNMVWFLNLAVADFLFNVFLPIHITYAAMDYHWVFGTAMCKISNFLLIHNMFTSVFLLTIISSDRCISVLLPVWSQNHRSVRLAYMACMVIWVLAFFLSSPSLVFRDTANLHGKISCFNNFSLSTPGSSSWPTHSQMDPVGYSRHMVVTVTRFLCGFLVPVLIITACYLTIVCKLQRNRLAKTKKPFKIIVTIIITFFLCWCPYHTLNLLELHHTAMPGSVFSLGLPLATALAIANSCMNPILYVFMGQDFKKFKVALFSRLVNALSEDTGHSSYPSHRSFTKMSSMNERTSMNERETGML
# Summary of the method: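 CAL-1 cells, native human ChemR23, 1 × 10⁴/well in RPMI 1640 with 10 mM HEPES, Calcium-3 dye, amaranth 0.75 mg/mL final. Compounds at final 0–10 µM for 45 min at 37 °C, then human chemerin (final 50 ng/mL, 1% BSA buffer); intracellular Ca²⁺ read by kinetic fluorescence; mean of four measurements.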
# [2] = molecular target: C-X-C chemokine receptor type 4 (Homo sapiens, UniProt P61073); experiment: Inhibition of CXCR4 expressed in human CAL1 cells assessed as reduction in SDF1alpha-induced intracellular calcium ion concentration preincubated for 45 mins followed by SDF1alpha addition; format: functional, cell-based
# C-X-C chemokine receptor type 4, sequence (P61073 whole entry): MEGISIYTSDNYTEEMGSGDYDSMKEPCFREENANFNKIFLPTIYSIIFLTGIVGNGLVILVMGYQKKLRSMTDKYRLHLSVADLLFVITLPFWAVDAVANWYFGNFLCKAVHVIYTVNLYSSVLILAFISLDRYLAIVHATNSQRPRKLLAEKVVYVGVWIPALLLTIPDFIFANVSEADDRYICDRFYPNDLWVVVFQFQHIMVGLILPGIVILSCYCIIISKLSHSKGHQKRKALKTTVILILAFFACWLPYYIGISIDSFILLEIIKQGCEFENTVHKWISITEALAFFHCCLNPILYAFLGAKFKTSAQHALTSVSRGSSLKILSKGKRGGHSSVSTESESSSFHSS
# Summary of the method: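 CAL-1 cells (1 × 10⁴/well) loaded with Calcium-3 in RPMI1640, 10 mM HEPES, amaranth 0.75 mg/mL final. Compounds at final 0–10 µM for 45 min at 37 °C, then human SDF-1α (final 5 × 10^-3 µM, in buffer with 1% BSA); intracellular Ca²⁺ read by kinetic fluorescence.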
# [3] = molecular target: T1, Chemerin-like receptor 1; experiment: Agonist activity at chemR23 expressed in human CAL1 cells assessed as increase in intracellular calcium ion concentration; format: functional, cell-based
# [4] = molecular target: T2, Chemerin-like receptor 1 (Mus musculus, UniProt P97468); experiment: Inhibition of chemR23 expressed in mouse BA/F3 cells assessed as reduction in chemerin-induced intracellular calcium ion concentration preincubated for 45 mins followed by chemerin addition; format: functional, cell-based
# T2 sequence (P97468 whole entry): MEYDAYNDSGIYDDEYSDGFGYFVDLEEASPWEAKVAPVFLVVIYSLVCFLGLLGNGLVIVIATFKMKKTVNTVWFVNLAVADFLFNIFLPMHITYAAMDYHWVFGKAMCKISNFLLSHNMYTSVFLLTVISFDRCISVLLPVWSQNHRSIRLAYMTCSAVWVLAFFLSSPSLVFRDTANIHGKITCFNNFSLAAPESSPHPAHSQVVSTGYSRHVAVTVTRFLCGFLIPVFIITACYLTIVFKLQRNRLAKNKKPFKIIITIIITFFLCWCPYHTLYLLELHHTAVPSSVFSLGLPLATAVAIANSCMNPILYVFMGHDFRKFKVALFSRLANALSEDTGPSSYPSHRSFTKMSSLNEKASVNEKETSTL
# Summary of the method: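 Ba/F3 cells stably expressing mouse ChemR23, 1 × 10⁴/well, loaded with Calcium-3 in RPMI1640, 10 mM HEPES, amaranth 0.75 mg/mL final. Compounds at final 0–10 µM for 45 min at 37 °C, then mouse chemerin (final 2 ng/mL, 1% BSA buffer); intracellular Ca²⁺ read by kinetic fluorescence.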
# [5] = molecular target: T3, Chemerin-like receptor 1 (Homo sapiens) (UniProt Q99788); experiment: Induction of chemR23 internalization in human CAL1 cells at 10 uM incubated for 30 mins at 37 degC by flow cytometric analysis; format: cell-based
# T3 sequence (whole entry): T1 sequence (Q99788 whole entry)
# Summary of the method: (§1)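 CAL-1 cells in RPMI1640 with 10 mM HEPES, 4.5 × 10⁵ cells per tube, exposed to compounds at 37 °C or 4 °C for 30 min; chemerin 50 ng/mL as reference ligand. Washed with PBS containing 2% FBS, stained with anti-ChemR23 antibody; surface ChemR23 measured by flow cytometry, single determination (N = 1).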
# [6] = molecular target: T3, Chemerin-like receptor 1 (Homo sapiens); experiment: Induction of chemR23 internalization in human CAL1 cells at 10 uM incubated for 30 mins at 4 degC by flow cytometric analysis; format: cell-based; summary of the method: as §1
# [7] = molecular target: T3, Chemerin-like receptor 1 (Homo sapiens); experiment: Induction of chemR23 internalization in human CAL1 cells at 3 uM incubated for 30 mins at 37 degC by flow cytometric analysis; format: cell-based; summary of the method: as §1
# [8] = molecular target: T3, Chemerin-like receptor 1 (Homo sapiens); experiment: Induction of chemR23 internalization in human CAL1 cells at 3 uM incubated for 30 mins at 4 degC by flow cytometric analysis; format: cell-based; summary of the method: as §1
IC50 [1],IC50 [2],EC50 [3],IC50 [4],Activity [5],Activity [6],Activity [7],Activity [8],Compound
0.038 µM,> 10 µM,0.28 µM,0.15 µM,,,,,CCCCN(c1nc2cc(C(=O)NC)ccc2o1)[C@H](C)c1ccc(-c2ccccc2-c2nnn[nH]2)cc1
3.3 µM,5.5 µM,> 10 µM,,,,,,CCCCN(Cc1ccc(-c2ccccc2-c2nnn[nH]2)cc1)c1nc2cc(Cl)c(C)cc2o1
0.94 µM,8.8 µM,4.5 µM,,,,,,CCCCN(c1nc2ccccc2o1)C(CC)c1ccc(-c2ccccc2-c2nnn[nH]2)cc1 (configuration not stated)
0.037 µM,> 10 µM,,0.43 µM,,,,,CCCCN(c1nc2cc(NC(N)=O)ccc2o1)[C@H](C)c1ccc(-c2ccccc2-c2nnn[nH]2)cc1
2.8 µM,> 10 µM,> 10 µM,,,,,,c1ccc(CN(Cc2ccc(-c3ccccc3-c3nnn[nH]3)cc2)c2nc3ccccc3o2)nc1
> 10 µM,> 10 µM,> 10 µM,,,,,,c1cncc(CN(Cc2ccc(-c3ccccc3-c3nnn[nH]3)cc2)c2nc3ccccc3o2)c1
> 30 µM,,,> 10 µM,,,,,CCCCN(c1nc2cc(N(C)C(N)=O)ccc2o1)[C@H](C)c1ccc(-c2ccccc2-c2nnn[nH]2)cc1
0.034 µM,> 10 µM,,0.94 µM,,,,,CCCCN(c1nc2cc(NC(=O)NC)ccc2o1)[C@H](C)c1ccc(-c2ccccc2-c2nnn[nH]2)cc1
2.2 µM,3.5 µM,8.3 µM,,,,,,c1ccc(-c2nnn[nH]2)c(-c2ccc(CN(CC3CCCC3)c3nc4ccccc4o3)cc2)c1
2.5 µM,3.9 µM,> 10 µM,,,,,,CCCCN(Cc1ccc(-c2ccccc2-c2nnn[nH]2)cc1)c1nc2cc(Cl)cc(C)c2o1
7.6 µM,9.9 µM,> 10 µM,,,,Active,inactive,CCCCN(c1nc2ccccc2o1)[C@@H](C)c1ccc(-c2ccccc2-c2nnn[nH]2)cc1
3.3 µM,5.6 µM,6.6 µM,,,,,,CCCCCN(Cc1ccc(-c2ccccc2-c2nnn[nH]2)cc1)c1nc2ccccc2o1
1.2 µM,2.9 µM,> 10 µM,,,,,,CCCCN(Cc1ccc(-c2ccccc2-c2nnn[nH]2)cc1)c1nc2cc(Cl)cc(Cl)c2o1
4.3 µM,> 10 µM,> 10 µM,,,,,,CCCCN(Cc1ccc(-c2ccccc2-c2nnn[nH]2)cc1)c1nc2cc(C(=O)OC)ccc2o1
3.4 µM,> 10 µM,> 10 µM,,,,,,COCCN(Cc1ccc(-c2ccccc2-c2nnn[nH]2)cc1)c1nc2ccccc2o1
> 3 µM,> 3 µM,> 3 µM,,,,,,CCCCN(c1nc2ccccc2o1)C(c1ccc(-c2ccccc2-c2nnn[nH]2)cc1)C1CC1 (configuration not stated)
0.048 µM,> 10 µM,1.3 µM,13 µM,,,,,CCCCN(c1nc2cc(CNC(=O)NC)ccc2o1)[C@H](C)c1ccc(-c2ccccc2-c2nnn[nH]2)cc1

# Second part, the compound before the results:
Compound,IC50 [1],IC50 [2],EC50 [3],IC50 [4],Activity [5],Activity [6],Activity [7],Activity [8]
CCCCN(c1nc2ccccc2o1)C(C)c1ccc(-c2ccccc2-c2nnn[nH]2)cc1 (racemic),0.25 µM,8.8 µM,2.7 µM,,,,,
CCCCN(Cc1ccc(-c2ccccc2-c2nnn[nH]2)cc1)c1nc2cc(C)ccc2o1,2.5 µM,8.6 µM,3.9 µM,,,,,
CCCCN(Cc1ccc(-c2ccccc2-c2nnn[nH]2)cc1)c1nc2ccccc2o1,3.3 µM,9.7 µM,5.2 µM,,Active,inactive,,
c1ccc(CN(Cc2ccc(-c3ccccc3-c3nnn[nH]3)cc2)c2nc3ccccc3o2)cc1,> 10 µM,9.6 µM,> 10 µM,,,,,
c1ccc(-c2nnn[nH]2)c(-c2ccc(CN(Cc3ccncc3)c3nc4ccccc4o3)cc2)c1,> 10 µM,> 10 µM,> 10 µM,,,,,
CCCCN(Cc1ccc(-c2ccccc2-c2nnn[nH]2)cc1)c1nc2cc(CC(=O)OC)ccc2o1,2.4 µM,> 10 µM,> 10 µM,,,,,
CCCCN(c1nc2cc(NC(=O)N(C)C)ccc2o1)[C@H](C)c1ccc(-c2ccccc2-c2nnn[nH]2)cc1,0.032 µM,> 10 µM,,0.51 µM,,,,
CCCCN(c1nc2ccccc2o1)[C@H](C)c1ccc(-c2ccccc2-c2nnn[nH]2)cc1,0.11 µM,8.7 µM,1.2 µM,0.15 µM,,,Active,inactive
CCCCN(Cc1ccc(-c2ccccc2-c2nnn[nH]2)cc1)c1nc2cc(CC(=O)NC)ccc2o1,1 µM,> 10 µM,3.9 µM,,,,,
CCCCN(c1nc2cc(CC(=O)NC)ccc2o1)[C@H](C)c1ccc(-c2ccccc2-c2nnn[nH]2)cc1,0.12 µM,> 10 µM,2.3 µM,> 10 µM,,,,
CCCCN(c1nc2cc(NC(C)=O)ccc2o1)[C@H](C)c1ccc(-c2ccccc2-c2nnn[nH]2)cc1,0.44 µM,> 10 µM,1.5 µM,2.1 µM,,,,
CCCCN(c1nc2ccccc2o1)C(C)(C)c1ccc(-c2ccccc2-c2nnn[nH]2)cc1,8.4 µM,> 10 µM,> 10 µM,,,,,
